# Experiments:
# [1] = Antiproliferative activity against mouse B16-F1 cells after 48 hrs by SRB assay; format: functional, cell-based; conditions: B16-F1, 48 h
# How it was run: (§1)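 Cells seeded in round-bottom 96-well plates and exposed to a wide range of concentrations for 48 h. Fixed with 10% trichloroacetic acid, washed five times with water, air-dried overnight, then stained with sulforhodamine B. Total protein read at 560 nm. IC50 is the concentration inhibiting growth by 50% relative to DMSO-treated controls, obtained by nonlinear regression.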
# [2] = test system: A-375; assay: Antiproliferative activity against human A375 cells after 48 hrs by SRB assay; format: functional, cell-based; conditions: A-375, 48 h; how it was run: as §1
# [3] = Antiproliferative activity against fibroblast cells after 48 hrs by SRB assay; format: cell-based; how it was run: as §1
SMILES,IC50 [1],IC50 [2],IC50 [3]
CCCCCCCCCCCCCCNC(=O)[C@@H]1CNC(c2ccccc2)=N1,7.2 µM,7.1 µM,17.3 µM
CCCCCCCCCCCCCCCCCCNC(=O)c1c[nH]c(-c2ccccc2)n1,> 30 µM,20.7 µM,47.4 µM
CCCCCCCCC/C=C/CCCCCCCNC(=O)c1c[nH]c(-c2ccccc2)n1,31.6 µM,16.1 µM,23.9 µM
COc1cc(C2=N[C@H](C(=O)N(C)OC)CN2)cc(OC)c1OC,> 20 µM,> 20 µM,> 20 µM
CCCCCCCCCCCCNC(=O)c1c[nH]c(-c2ccccc2)n1,30 µM,> 30 µM,–
CCCCCCCCCCCCCCCCNC(=O)[C@@H]1CNC(c2cc(OC)c(OC)c(OC)c2)=N1,3.8 µM,4.1 µM,13.3 µM
O=C(Nc1ccc(Br)cc1)c1c[nH]c(-c2ccccc2)n1,> 30 µM,> 30 µM,–
CCCCCCCCCCCCCCCCNC(=O)[C@@H]1CNC(c2ccccc2)=N1,5.7 µM,10.5 µM,59.6 µM
CCCCCCCCCCCCCCCCNC(=O)[C@@H]1CNC(c2ccc(NC(C)=O)cc2)=N1,2.4 µM,4.6 µM,14.8 µM
CCCCCCCCCCCCCCCCNC(=O)[C@@H]1CNC(Cc2cc(OC)c(OC)c(OC)c2)=N1,4 µM,3.9 µM,15.8 µM
CCCCCCCCCCCCCCCCNC(=O)[C@@H]1CSC(Cc2ccc(NC(C)=O)cc2)N1 (stereo partly specified),171 µM,191 µM,> 100 µM
CC(=O)Nc1ccc(CC2N[C@H](C(=O)Nc3ccc4c(c3)Cc3ccccc3-4)CS2)cc1 (stereo partly specified),4 µM,6.1 µM,15.3 µM
CCCCCCCCCCCCCCCCNC(=O)[C@H]1CC[C@@H](c2ccccc2)N1,11.5 µM,13.7 µM,46.6 µM
CCCCCCCCCCCCCCCCNC(=O)[C@@H]1CSC(Cc2ccccc2)N1 (stereo partly specified),6.5 µM,8.1 µM,15.3 µM
CCCCCCCCCCCCCCCCCCNC(=O)[C@@H]1CNC(c2ccccc2)=N1,50.5 µM,54.3 µM,111 µM
CCCCCCCCC/C=C/CCCCCCCNC(=O)[C@@H]1CNC(c2ccccc2)=N1,12 µM,8.3 µM,24.6 µM
CCCCCCCCC/C=C/CCCCCCCNC(=O)[C@@H]1CSC(Cc2ccccc2)N1 (stereo partly specified),11.6 µM,10.3 µM,15.5 µM
O=C(Nc1ccc2c(c1)Cc1ccccc1-2)[C@@H]1CSC(Cc2ccccc2)N1 (stereo partly specified),118 µM,174 µM,> 100 µM
CCCCCCCCCCCCCCNC(=O)c1c[nH]c(-c2ccccc2)n1,38.2 µM,18.7 µM,42.7 µM
CCCCCCCCCCCCCCCCNC(=O)c1c[nH]c(-c2ccccc2)n1,39.7 µM,16.5 µM,27.9 µM
CCCCCCCCCCNC(=O)c1c[nH]c(-c2ccccc2)n1,> 30 µM,> 30 µM,–
CCCCCCCCCCCCCCCCNC(=O)[C@@H]1CSC(C(C)c2ccccc2)N1 (stereo partly specified),12.2 µM,13.1 µM,55.7 µM
CCCCCCCCC/C=C/CCCCCCCNC(=O)[C@@H]1CSC(C(C)c2ccccc2)N1 (stereo partly specified),16.5 µM,21.2 µM,237 µM
CN(C)/N=N/c1[nH]cnc1C(N)=O [DACARBAZINE],> 100 µM,> 100 µM,–
CNC(=O)c1cc(Oc2ccc(NC(=O)Nc3ccc(Cl)c(C(F)(F)F)c3)cc2)ccn1 [SORAFENIB],4.9 µM,5.4 µM,15.1 µM

# From ChEMBL document CHEMBL1150379, “Synthesis and antiproliferative activity of imidazole and imidazoline analogs for melanoma” (Bioorg Med Chem Lett, 2008)
